# Most compounds without a hit are left out; they make up all but 2.3% or so of the library.
# RAM inhibit: yeast RAM network inhibition; inhibition, % at 50 µM; S. cerevisiae dse1pr::URA3 reporter, 5-FOA growth OD615, 2 d; analog-sensitive cbk1-as2 kinase mutant strain; hit rate 1.8% among 190,000;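 active = inhibition above a set limit, 3 SD over mean compound inhibition, cut at about 8.4% in these data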;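 also: inhibition rescues growth on 5-FOA so higher OD means more RAM inhibition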
# ABCB1 inh: inhibitors of human ABCB1 transporter, ABCG2 counter-screen. CCRF-Adr cells, JC-1 efflux, flow cytometry. inhibition, % at 6.6 µM. hit rate 0.067% among 190,000; in the data active = inhibition above about 40%;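 also: higher value means more JC-1 retained so stronger ABCB1 efflux block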
# Arbovirus inh: antivirals against arbovirus infection | inhibition, % at 10 µM | hit rate 0.37% among 200,000 | arbovirus infection cell-based antiviral screen | AID 1251; in the data active = inhibition above about 30%
# ABCG2 block: inhibitors of human ABCG2 transporter, ABCB1 counter-screen. Q9UNQ0. IgMXP3 cells, JC-1 efflux, flow cytometry. inhibition, % at 6.6 µM. hit rate 0.1% among 190,000;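 active = inhibition above 80%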
#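 Assay system – ABCG2 IgMXP3 and barcoded ABCB1 CCRF-Adr cell mix · Input – 3 million cells/mL in well · Reagent – JC-1 fluorescent substrate · Compound – single test compound dose, 6.6 µM final · Timing – 10 min exposure at 25 °C with rotation, no wash · Detection – flow cytometry of retained JC-1 fluorescence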
# RAM efflux-def: restores 5-FOA growth of efflux-deficient yeast. S. cerevisiae efflux-deficient reporter strain, 5-FOA growth OD615, 2 days. shares compounds with RAM inhibit. max inhibition, %. 1,200 tested, under 10 active; call rule not given here
# A number is an active result; – = inactive; · = no result given.
SMILES,RAM inhibit,ABCB1 inh,Arbovirus inh,ABCG2 block,RAM efflux-def
CCOC(=O)c1c(C)[nH]c(N=Nc2ccccc2C)c1C,19.6,–,–,–,–
CN1CCN(c2ccc(Cl)cc2NC(=O)c2ccc(S(=O)(=O)N(C)C)cc2)CC1,–,–,–,–,·
COc1ccccc1NC(=O)Cn1cc(C(=O)c2ccco2)c2ccccc21,–,–,–,–,·
COCCNC(=S)N(CCc1c(C)[nH]c2ccc(F)cc12)Cc1cccs1,12,–,–,–,–
O=C(CCc1ccccc1)Nc1cc(Cl)ccc1O,–,–,–,–,·
Cc1ccc2c(c1)nnn2C1CCN(C(=O)c2cccs2)CC1,–,–,–,–,·
CCc1ccc(OCC(=O)NN2Cc3ccccc3C2=N)cc1,–,–,–,–,·
Cc1ccccc1OCC(=O)Nc1cccc(N(C)S(C)(=O)=O)c1,–,–,–,–,·
O=C(CCCSc1ccccc1)Nc1nc(-c2ccco2)c(-c2ccco2)s1,12.7,–,–,–,–
CC(C)SCCCCOc1ccc2ccccc2c1,12,–,–,–,–
CC1(C)C(C=C(Cl)Cl)C1C(=O)Nc1ccc([N+](=O)[O-])cc1 (stereo not drawn),11,–,–,–,–
O=C1CSC(c2ccccc2[N+](=O)[O-])N1c1cccc(F)c1 (stereo not drawn),–,–,–,–,·
CC(=O)Nc1ccc(-c2cc(-c3ccc(NC(C)=O)cc3)nc(-c3ccc(NC(C)=O)cc3)n2)cc1,11.8,–,–,–,–
Cc1ccc(-n2ncc3c(SCc4ccccc4)ncnc32)cc1,12,–,–,–,–
CCCc1nn(C)c(C(=O)Nc2ccc(C)c(C)c2)c1Cl,22.3,–,–,–,–
CCOC(=O)N1CCN(c2nc(-c3cccc(OC)c3)cc(C(F)(F)F)n2)CC1,12.2,–,–,–,–
Cc1ccc(C(=O)n2nc(-c3ccccc3)nc2NCc2ccco2)cc1,13,–,–,–,–
CCCN(CC1CC1)C(=O)CSc1ncnc2sc(C)c(C)c12,13.8,–,–,–,–
CCOC(=O)c1ccccc1NC(=S)N1CCC(C)CC1,–,–,–,–,·
CCCSc1nc(NCc2ccco2)c2c3c(sc2n1)COC(C)(C)C3,13,–,–,–,–
Cc1ccc(C(=O)Nc2ccc3c(c2)CCC3)o1,–,–,–,–,·
CC(C)C[C@H](NC(=O)c1[nH]cnc1C(=O)N[C@H](C)c1ccccc1)C(=O)OCc1ccccc1,12,–,–,–,–
N#Cc1c(N)n(CCOC(=O)c2cccc([N+](=O)[O-])c2)c2nc3ccccc3nc12,12.3,–,–,–,–
CC(C)OC(=O)CCNc1n[nH]c(=O)[nH]c1=O,–,–,–,–,·
COc1ccc(-c2c(C)oc3cc(O)cc(O)c3c2=O)cc1OC,–,–,–,–,·
SMILES,RAM inhibit,ABCB1 inh,Arbovirus inh,ABCG2 block,RAM efflux-def
CCc1c(C#N)c(SCc2c(C)noc2C)nc2c1C(=O)CC(C)(C)C2,12,–,–,–,–
O=C(CSc1ccccc1)N(c1ccc(Br)cc1)c1nccs1,12.4,–,–,–,–
Cc1ccc(S(=O)(=O)N2CCC(C)CC2)cc1[N+](=O)[O-],22.5,–,–,–,–
Cc1cc(C)nc(NC(=NCCc2c[nH]c3ccccc23)NC(=O)Nc2ccccc2)n1,–,–,–,–,·
COc1cccc(-c2csc3nnc(SCC(=O)NCc4cccs4)n23)c1,17,–,–,–,–
Cc1cccc(OCC(=O)O/N=C(\N)Cc2ccc([N+](=O)[O-])cc2)c1,17.5,–,–,–,–
CCOC(=O)CC(=O)CSc1nc(-c2ccc3c(c2)OCO3)cc(C(F)(F)F)c1C#N,–,–,–,–,·
Cc1ccc(-c2noc(C3CCCN(C(=O)c4ccc(F)cc4F)C3)n2)cc1 (stereo not drawn),–,–,–,–,·
COc1ccc(C(=O)Nc2ccc(C(=O)OCC(=O)c3ccccc3)cc2)cc1,–,–,–,–,·
CC(CCc1ccco1)NC(=O)c1cccc2c1C(=O)N(C1CCCCC1)C2 (stereo not drawn),12.0,–,–,–,–
CCN(c1ccccc1)S(=O)(=O)c1ccc(NCC2COc3ccccc3O2)nc1 (stereo not drawn),13,–,–,–,–
Cc1cc(C)cc(NC(=S)NCCSc2ccc(Cl)cc2)c1,12.6,–,–,–,–
COc1ccccc1OCC(=O)Nc1ccc(CSc2ccccc2)cc1C,18,–,–,–,–
COc1ccc(CCN(Cc2cccs2)S(=O)(=O)c2ccc(C(=O)O)cc2)cc1OC,13.2,–,–,–,–
O=C(CCn1nc(-c2ccc(Cl)cc2)c2ccccc2c1=O)Nc1cccnc1,–,–,–,–,·
CC(Cc1ccccc1)NC(=O)CSc1nc2nc3c(cc2c(=O)n1-c1ccccc1)COC(C)(C)C3 (stereo not drawn),–,–,–,–,·
COC(=O)c1sccc1-c1ccc(/C=N/OCc2c(Cl)cccc2Cl)o1,18,–,–,–,–
Cc1ccc(-n2ncc3c(=O)[nH]c(SCC(=O)N4CCCc5ccccc54)nc32)cc1,11.7,–,–,–,–
CC(=O)Nc1cccc(NC(=O)C(F)(F)F)c1,–,–,–,–,·
COC(=O)c1cc(=O)n(CCc2ccccc2)c(=Nc2ccc(F)cc2)s1,12,–,–,–,–
CC(=O)N[C@@H]1c2c(ccc3ccccc23)OC[C@@H]1COC(C)=O,–,–,–,–,·
CC(=O)N1C(=O)/C(=C2\SC(=S)N(c3c(C)n(C)n(-c4ccccc4)c3=O)C2=O)c2ccccc21,–,–,–,–,·
CCc1nn2cc(C(=O)c3cc(Cl)ccc3O)cnc2c1-c1ccc(F)cc1,–,–,–,–,·
COCCN1C(=O)c2ccccc2C(C(=O)Nc2ccc3c(c2)OCCO3)C1c1ccc(F)cc1 (stereo not drawn),–,–,–,–,·
CCCCOc1ccc(C(=O)N/C(=C\c2cccc([N+](=O)[O-])c2)C(=O)OCc2ccco2)cc1,11,–,–,–,–
SMILES,RAM inhibit,ABCB1 inh,Arbovirus inh,ABCG2 block,RAM efflux-def
CCCOc1ccc(N2C(=O)CC(N3CCC(c4nc5ccccc5o4)CC3)C2=O)cc1 (stereo not drawn),–,–,–,–,·
CCOC(=O)C(C)Sc1cc(CS(=O)(=O)c2ccccc2)nc(-c2ccccc2)n1 (stereo not drawn),12,–,–,–,–
O=C(/C=C/c1ccc(Cl)cc1Cl)NCCSCc1ccccc1,15.9,–,–,–,–
CCOc1ccc(/C=C/C(=O)Nc2ccc(N3CCOCC3)cc2)cc1,–,–,–,–,·
CC(=O)n1nc(-c2ccc(Cl)cc2)nc1NCc1ccco1,–,–,–,–,·
COc1cc(CC(NC(C)=O)C(=O)NC2CCN(c3c(Cc4ccccc4)c(C)nc4ncnn34)CC2)cc(OC)c1 (stereo not drawn),14,–,–,–,–
Cc1c(NC(=S)NC(=O)Cc2ccccc2)cccc1C(=O)O,22.1,–,–,–,–
CCOc1cc(/C=N/NC(=O)C(=O)Nc2cc(Cl)ccc2C)ccc1O,–,–,–,–,·
CCCOc1cccc(C(=O)NC(=S)Nc2cccc(C(F)(F)F)c2)c1,12,–,–,–,–
CCOc1ccc(N(CC(=O)NCCC2=CCCCC2)S(=O)(=O)c2ccccc2)cc1,–,–,–,–,·
CC1=CC(C)(C)N(S(=O)(=O)c2ccc(F)cc2)c2ccc(C)cc21,–,–,–,–,·

# Compound activity from PubChem BioAssay.
